Tests used:
Rattus norvegicus [1] = species on record: Rattus norvegicus; experiment: Tested for the hypolipidemic activity, expressed as percent decrease in Triglyceride in rat, at dosage of 100 mg for 5 days by Ryan and Rasho method; format: functional
Procedure, shortened: (§1)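 Male Sprague-Dawley rats, 4 weeks old, kept on CE-2 chow for at least 1 week, then grouped (generally five per group). Compound was mixed into CE-2 powder and fed ad libitum for the stated period; controls received plain CE-2 powder. Diet level is given as mg/100 g (mg%), about equal to mg/kg/day. Total serum triglyceride was measured by the Ryan and Rasho method and reported as percent depression versus control group mean. Significance was p < 0.05.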

Rattus norvegicus [2] = species on record: Rattus norvegicus; experiment: Tested for the hypolipidemic activity, expressed as percent decrease in serum cholesterol in rat, at dosage of 100 mg for 5 days by Zak et al method; format: functional
Procedure, shortened: as §1, with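 “cholesterol” for “triglyceride”, “Zak et al.” for “Ryan and Rasho”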

Rattus norvegicus [3] = species on record: Rattus norvegicus; experiment: Tested for the hypolipidemic activity, expressed as percent decrease in Triglyceride in rat, at dosage of 30 mg for 7 days by Ryan and Rasho method; format: functional; procedure, shortened: as §1
Rattus norvegicus [4] = species on record: Rattus norvegicus; experiment: Tested for the hypolipidemic activity, expressed as percent decrease in serum cholesterol in rat, at dosage of 30 mg for 7 days by Zak et al method; format: functional
Procedure, shortened: as §1, with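 “cholesterol” for “triglyceride”, “Zak et al.” for “Ryan and Rasho”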

Rattus norvegicus [5] = species on record: Rattus norvegicus; experiment: tested for the hypolipidemic activity, expressed as percent decrease in Triglyceride in rat, at dosage of 75.8 mg for 7 days by Ryan and Rasho method; format: functional; procedure, shortened: as §1
Rattus norvegicus [6] = species on record: Rattus norvegicus; experiment: Tested for the hypolipidemic activity, expressed as percent decrease in serum cholesterol in rat, at dosage of 75.8 mg for 7 days by Zak et al method; format: functional
Procedure, shortened: as §1, with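 “cholesterol” for “triglyceride”, “Zak et al.” for “Ryan and Rasho”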

Rattus norvegicus [7] = species on record: Rattus norvegicus; experiment: Hypolipidemic activity expressed as percentage decrease in triglyceride in rat, at dosage of 50 mg for 7 days; format: functional; procedure, shortened: as §1
Rattus norvegicus [8] = experiment: In vivo hypolipidemic activity, expressed as percent decrease in serum cholesterol in rat, at dosage of 20 mg for 7 days.; format: functional
Procedure, shortened: as §1, with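 “cholesterol” for “triglyceride”, “Zak et al.” for “Ryan and Rasho”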

Rattus norvegicus [9] = species on record: Rattus norvegicus; experiment: Tested for the hypolipidemic activity, expressed as percent decrease in serum cholesterol in rat, at dosage of 50 mg for 7 days; format: functional
Procedure, shortened: as §1, with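 “cholesterol” for “triglyceride”, “Zak et al.” for “Ryan and Rasho”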

Rattus norvegicus [10] = experiment: tested for the hypolipidemic activity, expressed as percent decrease in Triglyceride in rat, at dosage of 20 mg/kg 0 mg for 7 days by Ryan and Rasho method
Rattus norvegicus [11] = species on record: Rattus norvegicus; experiment: tested for the hypolipidemic activity, expressed as percent decrease in Triglyceride in rat, at dosage of 20 mg for 7 days by Ryan and Rasho method; format: functional; procedure, shortened: as §1
Rattus norvegicus [12] = species on record: Rattus norvegicus; experiment: tested for the hypolipidemic activity, expressed as percent decrease in serum cholesterol in rat, at dosage of 10 mg for 7 days by Zak et al method; format: functional
Procedure, shortened: as §1, with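 “cholesterol” for “triglyceride”, “Zak et al.” for “Ryan and Rasho”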

Rattus norvegicus [13] = species on record: Rattus norvegicus; experiment: tested for the hypolipidemic activity, expressed as percent decrease in Triglyceride in rat, at dosage of 10 mg for 7 days by Ryan and Rasho method; format: functional; procedure, shortened: as §1
Rattus norvegicus [14] = species on record: Rattus norvegicus; experiment: Tested for the hypolipidemic activity, expressed as percent decrease in serum cholesterol in rat, at dosage of 20 mg for 7 days by Zak et al method; format: functional
Procedure, shortened: as §1, with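 “cholesterol” for “triglyceride”, “Zak et al.” for “Ryan and Rasho”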

Rattus norvegicus [15] = species on record: Rattus norvegicus; experiment: Tested for the hypolipidemic activity, expressed as percent decrease in Triglyceride in rat, at dosage of 102 mg for 7 days by Ryan and Rasho method; format: functional; procedure, shortened: as §1
Rattus norvegicus [16] = species on record: Rattus norvegicus; experiment: Tested for the hypolipidemic activity, expressed as percent decrease in serum cholesterol in rat, at dosage of 102 mg for 7 days by Zak et al method; format: functional
Procedure, shortened: as §1, with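 “cholesterol” for “triglyceride”, “Zak et al.” for “Ryan and Rasho”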

Which Decrease (Rattus norvegicus [1]) does the source give for C=C(C)C(=O)OCCOC(=O)/C=C/c1ccc(OCCCCCCC/C=C/CCCCCCCCC)cc1 here?
Its Decrease is 21%.

What about the Decrease (Rattus norvegicus [2]) of the same molecule?
Its Decrease is -13%.

With C=CCOc1ccc(/C=C/C(=O)O)cc1 as the molecule, how does the Decrease (Rattus norvegicus [3]) read?
Its Decrease is -16%.

What about the Decrease (Rattus norvegicus [4]) of the same molecule?
Its Decrease is 0%.

Which Decrease (Rattus norvegicus [5]) does the source give for CCCCCCCCCCCCCCCC(=O)OCC(O)COC(=O)/C(C)=C/c1ccc(OCCCCCCCCCCCCCC)cc1 (stereo not drawn) here?
The Decrease was -19%.

And the Decrease (Rattus norvegicus [6])?
Its Decrease is 3%.

With CCCCCCCCCCCCCCCCOc1ccc(/C=C/C(=O)OCCCl)cc1 as the molecule, how does the Decrease (Rattus norvegicus [7]) read?
The Decrease was 43%.

What about the Decrease (Rattus norvegicus [8]) of the same molecule?
Its Decrease is 17%.

And the Decrease (Rattus norvegicus [9])?
The Decrease was -4%.

And the Decrease (Rattus norvegicus [10])?
The Decrease was 17%.

What does the source list for CCCCCCCCCCCCOc1ccc(/C=C(\C)C(=O)O)cc1?
Decrease (Rattus norvegicus [7]): 31%; Decrease (Rattus norvegicus [11]): 32%; Decrease (Rattus norvegicus [12]): 14%; Decrease (Rattus norvegicus [13]): 13%; Decrease (Rattus norvegicus [14]): 7%; Decrease (Rattus norvegicus [9]): 17%

Which results are given for CCCCCCCCCCCCCCCC(=O)OCC(COC(=O)/C(C)=C/c1ccc(OCCCCCCCCCCCCCC)cc1)OC(=O)CCCCCCCCCCCCCCC (stereo not drawn)?
Decrease (Rattus norvegicus [15]): 5%; Decrease (Rattus norvegicus [16]): 18%

Source: ChEMBL document CHEMBL1121524, “Studies of hypolipidemic agents. 1. Synthesis and hypolipidemic activities of alkoxycinnamic acid derivatives” (1980)
